In ChEMBL document CHEMBL3352664 (Bioorg Med Chem, 2014):
Calls of active or inactive are those of the source. The rule behind the calls is not given here.

Experiments:
[1] = system: Plasmodium falciparum; assay: Antiplasmodial activity against chloroquine-sensitive Plasmodium falciparum 3D7 by Malaria SYBR Green I-nucleic acid staining based fluorescence assay; format: functional, organism-based
Outline: (§1)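 SYBR Green I fluorescence assay (MSF). DMSO stock at 5 mg/mL, two-fold serial dilutions in RPMI-1640-FBS, tested in duplicate wells. Parasitized erythrocytes (0.8% parasitaemia, 1.0% cell suspension) incubated 72 h at 37 °C under 5% CO2. Lysis buffer with SYBR Green I added, 1 h at 37 °C. Fluorescence read at 485/530 nm.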

[2] = biological target: Heme; assay: Binding affinity to heme assessed as inhibition of 1-oleoyl-rac-glycerol-induced beta-hematin polymerization by UV spectrophotometry
[3] = Binding affinity to hematin in 40% aqueous DMSO and 20 mM HEPES buffer at pH 7.5 at 25 degC
[4] = system: Plasmodium yoelii; assay: Antimalarial activity against chloroquine-resistant Plasmodium yoelii N-67infected in Swiss Albino mouse assessed as mouse survival on day 28 at 100 mg/kg, po once daily for 4 days measured on day 4 post infection; format: functional, organism-based; parameters: dose 100 mg/kg
Outline: (§2)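 P. yoelii N-67 (innately CQ-resistant) infection in Swiss albino mice (22 ± 2 g), 1 × 10^6 parasitized RBC on day 0. Groups of five dosed orally once daily from day 0, 100 mg/kg/day as aqueous suspension with a few drops of Tween 80. Parasitaemia read from thin blood smears every four days. % suppression uses the group mean vs untreated controls. Survival and cure (no parasitaemia) tracked to day 28.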

[5] = system: Plasmodium yoelii; assay: Antimalarial activity against chloroquine-resistant Plasmodium yoelii N-67infected in Swiss Albino mouse assessed as suppression of parasitemia at 100 mg/kg, po once daily for 4 days measured on day 4 post infection; format: functional; conditions: N-67, 96 h; outline: as §2
[6] = system: Plasmodium falciparum; assay: Resistance index, ratio of IC50 for chloroquine-resistant Plasmodium falciparum K1 to IC50 for chloroquine-sensitive Plasmodium falciparum 3D7; format: functional
Outline: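 Resistance index computed as IC50 (K1) / IC50 (3D7). Both IC50s come from the 72 h SYBR Green I fluorescence assay on P. falciparum-infected erythrocytes, run with two-fold serial dilutions in duplicate wells.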

[7] = system: Plasmodium yoelii; assay: Antimalarial activity against chloroquine-resistant Plasmodium yoelii N-67infected in Swiss Albino mouse assessed as mouse cured on day 28 at 100 mg/kg, po once daily for 4 days measured on day 4 post infection; format: functional, organism-based; parameters: dose 100 mg/kg; outline: as §2
[8] = system: Plasmodium falciparum; assay: Antiplasmodial activity against chloroquine-resistant Plasmodium falciparum K1 by Malaria SYBR Green I-nucleic acid staining based fluorescence assay; format: functional, organism-based; outline: as §1
[9] = Selectivity index, ratio of CC50 for african green monkey Vero cells to IC50 for chloroquine-sensitive Plasmodium falciparum; format: functional
[10] = system: Plasmodium yoelii; assay: Antimalarial activity against chloroquine-resistant Plasmodium yoelii N-67infected in Swiss Albino mouse assessed as mouse survival on day 28 at 100 mg/kg, po once daily for 7 days measured on day 4 post infection; format: functional, organism-based; parameters: dose 100 mg/kg; outline: as §2
[11] = system: Plasmodium yoelii; assay: Antimalarial activity against chloroquine-resistant Plasmodium yoelii N-67infected in Swiss Albino mouse assessed as suppression of parasitemia at 100 mg/kg, po once daily for 7 days measured on day 4 post infection; format: functional; outline: as §2
[12] = system: Plasmodium yoelii; assay: Antimalarial activity against chloroquine-resistant Plasmodium yoelii N-67infected in Swiss Albino mouse assessed as mouse survival on day 28 at 20 mg/kg, po once daily for 4 days measured on day 4 post infection; format: functional, organism-based; parameters: dose 20 mg/kg
Outline: (§3)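 Reference arm in the N-67 P. yoelii Swiss albino mouse model. 1 × 10^6 parasitized RBC given on day 0, five mice per group, oral dosing once daily. Parasitaemia from thin blood smears every four days; % suppression from the group mean vs untreated controls. Survival and cure (no parasitaemia) followed to day 28.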

[13] = system: Plasmodium yoelii; assay: Antimalarial activity against chloroquine-resistant Plasmodium yoelii N-67infected in Swiss Albino mouse assessed as suppression of parasitemia at 20 mg/kg, po once daily for 4 days measured on day 4 post infection; format: functional; conditions: N-67, 96 h; outline: as §3
[14] = system: Plasmodium yoelii; assay: Antimalarial activity against chloroquine-resistant Plasmodium yoelii N-67infected in Swiss Albino mouse assessed as mouse cured on day 28 at 20 mg/kg, po once daily for 4 days measured on day 4 post infection; format: functional, organism-based; parameters: dose 20 mg/kg; outline: as §3
[15] = system: Plasmodium yoelii; assay: Antimalarial activity against chloroquine-resistant Plasmodium yoelii N-67infected in Swiss Albino mouse assessed as mouse cured on day 28 at 100 mg/kg, po once daily for 7 days measured on day 4 post infection; format: functional, organism-based; parameters: dose 100 mg/kg; outline: as §2

SMILES	IC50 [1]	IC50 [2]	log K [3]	Activity [4]	inhibition in vivo at 100 mg/kg [5]	Ratio IC50 [6]	Activity [7]	IC50 [8]	Selectivity Index [9]	Activity [10]	inhibition in vivo at 100 mg/kg [11]	Activity [12]	inhibition in vivo at 20 mg/kg [13]	Activity [14]	Activity [15]
C[C@@H](CCCN1CCOCC1)Nc1ccnc2cc(Cl)ccc12	14 nM	190000 nM	6	Active	99.6%	4.05	inactive	56.8 nM	19256	–	–	–	–	–	–
C[C@@H](CCCN1CCN(C)CC1)Nc1ccnc2cc(Cl)ccc12	14.2 nM	140000 nM	4.73	–	–	1.53	–	21.8 nM	14744	Active	100%	–	–	–	–
CCN(CC)CCCC(C)Nc1ccnc2cc(Cl)ccc12 (racemic) [CHLOROQUINE]	–	–	–	–	–	–	–	–	–	–	–	Active	99%	inactive	–
CCN(C)CCC[C@H](C)Nc1ccnc2cc(Cl)ccc12	12.4 nM	150000 nM	5.61	–	–	20.85	–	258 nM	26389	–	–	–	–	–	–
C[C@@H](CCCNC(C)(C)C)Nc1ccnc2cc(Cl)ccc12	33 nM	150000 nM	5.04	–	–	>47.43	–	> 1560 nM	7100	–	–	–	–	–	–
C[C@@H](CCCN1CCCC1)Nc1ccnc2cc(Cl)ccc12	15.8 nM	180000 nM	5.19	–	–	3.83	–	60.4 nM	1469	–	100%	–	–	–	inactive
C[C@H](CCCN1CCN(C)CC1)Nc1ccnc2cc(Cl)ccc12	6.92 nM	180000 nM	5.53	–	–	15.2	–	105 nM	18245	Active	100%	–	–	–	–
CCN(CC)CCC[C@@H](C)Nc1ccnc2cc(Cl)ccc12 [(R)-CHLOROQUINE]	–	–	–	–	–	–	–	–	–	–	100%	–	–	–	inactive
C[C@@H](CCCN1CCCCC1)Nc1ccnc2cc(Cl)ccc12	14.9 nM	150000 nM	5.4	–	–	8.09	–	121 nM	20154	–	–	–	–	–	–
CCCCCCCCN(CCCCCCCC)CCC[C@H](C)Nc1ccnc2cc(Cl)ccc12	94.8 nM	200000 nM	5.58	–	–	0.084	–	7.95 nM	103.94	inactive	14.5%	–	–	–	inactive
C[C@@H](CCCN(C)C)Nc1ccnc2cc(Cl)ccc12	17.1 nM	150000 nM	4.95	–	–	20.88	–	358 nM	12483	–	–	–	–	–	–
CCN(CC)CCC[C@H](C)Nc1ccnc2cc(Cl)ccc12	–	–	–	–	–	–	–	–	–	–	100%	–	–	–	inactive
C[C@H](CCCN1CCCCC1)Nc1ccnc2cc(Cl)ccc12	52.9 nM	130000 nM	7.19	–	–	10.13	–	536 nM	4257	–	–	–	–	–	–
C[C@H](CCCN(C)C)Nc1ccnc2cc(Cl)ccc12	6 nM	190000 nM	5.77	–	–	33.74	–	202 nM	28483	–	–	–	–	–	–
C[C@H](CCCN1CCCC1)Nc1ccnc2cc(Cl)ccc12	10.2 nM	140000 nM	6.02	–	–	12.23	–	125 nM	14140	inactive	100%	–	–	–	inactive
C[C@H](CCCNC(C)(C)C)Nc1ccnc2cc(Cl)ccc12	4.66 nM	170000 nM	5.71	–	–	>335	–	> 1560 nM	24459	–	–	–	–	–	–
CCCCCCCCN(CCCCCCCC)CCC[C@@H](C)Nc1ccnc2cc(Cl)ccc12	78.6 nM	190000 nM	5.02	–	–	1.6	–	126 nM	44.28	inactive	9.5%	–	–	–	inactive
C[C@H](CCCN1CCOCC1)Nc1ccnc2cc(Cl)ccc12	28.1 nM	150000 nM	5.69	–	–	3.76	–	106 nM	4186	–	–	–	–	–	–
CCN(C)CCC[C@@H](C)Nc1ccnc2cc(Cl)ccc12	7.78 nM	140000 nM	3.63	–	–	36.92	–	287 nM	15838	–	–	–	–	–	–
